ChEMBL document CHEMBL2412990, “Synthesis and pharmacological evaluation of new N-phenylpiperazine derivatives designed as homologues of the antipsychotic lead compound LASSBio-579” (Eur J Med Chem, 2013)
The source made the active and inactive calls. The rule behind the calls is not given here.

Tests used:
Mus musculus [1] = assay: Antipsychotic activity in CF1 mouse assessed as prevention of ketamine-induced hyperlocomotion at 1 mg/kg, po administered 30 mins prior ketamine challenge measured for 20 mins post challenge; assay type: functional, organism-based; design: dose 1 mg/kg
In short: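 Male CF1 mice, dosed orally (10 ml/kg, fasted 2 h) and placed at the centre of the apparatus in a dimly lit room. Ketamine 10 mg/kg was given s.c. 30 min later. A blinded observer counted square crossings over 20 min. n = 7-8. One-way ANOVA with Student-Newman-Keuls post hoc test.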

Mus musculus [2] = assay: Antipsychotic activity in CF1 mouse assessed as prevention of apomorphine-induced climbing behaviour at 15 mg/kg, po administered 30 mins prior apomorphine challenge measured 5 to 30 mins post challenge; assay type: functional, organism-based; design: dose 15 mg/kg
In short: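 Male CF1 mice (25-35 g), given the drug orally (10 ml/kg, fasted 2 h) and then kept in metal-bar cages for 30 min. Apomorphine 4 mg/kg was then given s.c. Climbing was scored 0-4 for 1 min at 5, 10, 15, 20, 25 and 30 min, and the scores were summed per animal as a climbing index. n = 8-9. One-way ANOVA with Student-Newman-Keuls post hoc test.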

[3] = biological target: 5-hydroxytryptamine receptor 2A (Rattus norvegicus) (UniProt P14842); assay: Antagonist activity at 5HT2A receptor in rat brain cortical membranes assessed as inhibition of [3H]-ketanserin binding to receptor after 15 mins by competition assay in presence of GTP; assay type: cell membranes
In short: (§1)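 Rat cortical membranes, 150 µg protein, with 1 nM [3H]-ketanserin and 100 nM prazosin in 50 mM Tris-HCl pH 7.4, 37 °C, 15 min. Non-specific binding was defined with ketanserin. For the GTP shift, paired competition curves were run without and with guanylyl nucleotide (0.1 mM Gpp(NH)p or 1 mM GTP).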

[4] = biological target: 5-hydroxytryptamine receptor 2A (Rattus norvegicus) (UniProt P14842); assay: Antagonist activity at 5HT2A receptor in rat brain cortical membranes assessed as inhibition of [3H]-ketanserin binding to receptor after 15 mins by competition assay in absence of GTP; assay type: cell membranes; in short: as §1
[5] = biological target: T1, 5-hydroxytryptamine receptor 1A (Rattus norvegicus) (UniProt P19327); assay: Antagonist activity at 5HT1A receptor in rat brain hippocampal membranes assessed as inhibition of [3H]-8-OH-DPAT binding to receptor after 15 mins by competition assay in absence of GTP; assay type: cell membranes
T1 sequence (whole entry): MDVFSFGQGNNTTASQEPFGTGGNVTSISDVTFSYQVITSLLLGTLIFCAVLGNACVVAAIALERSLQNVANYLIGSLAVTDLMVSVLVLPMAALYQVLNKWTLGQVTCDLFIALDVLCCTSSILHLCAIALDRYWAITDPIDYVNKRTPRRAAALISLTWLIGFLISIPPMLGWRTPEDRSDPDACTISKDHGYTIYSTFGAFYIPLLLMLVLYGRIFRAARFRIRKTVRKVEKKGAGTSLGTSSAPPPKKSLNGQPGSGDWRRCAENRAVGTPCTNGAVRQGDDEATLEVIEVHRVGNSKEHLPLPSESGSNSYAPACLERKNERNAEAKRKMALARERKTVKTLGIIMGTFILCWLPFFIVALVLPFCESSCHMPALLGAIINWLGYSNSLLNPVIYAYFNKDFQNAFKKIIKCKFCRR
In short: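 Hippocampal membranes, 40 µg protein, incubated with 1 nM [3H]-8-OH-DPAT at 37 °C for 15 min under yellow light. Buffer was 50 mM Tris-HCl pH 7.4 with 1 mM CaCl2, 1 mM MnCl2 and pargyline. Non-specific binding was defined with 5-HT. Filters were soaked in 0.5% polyethyleneimine. IC50 came from nonlinear regression fitted with one or two sites. Ki by Cheng-Prusoff, using Kd from saturation experiments.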

[6] = biological target: T1, 5-hydroxytryptamine receptor 1A (Rattus norvegicus); assay: Antagonist activity at 5HT1A receptor in rat brain hippocampal membranes assessed as inhibition of [3H]-8-OH-DPAT binding to receptor after 15 mins by competition assay in presence of GTP; assay type: cell membranes
Mus musculus [7] = assay: Antipsychotic activity in CF1 mouse assessed as prevention of ketamine-induced hyperlocomotion at 0.01 mg/kg, po administered 30 mins prior ketamine challenge measured for 20 mins post challenge; assay type: functional, organism-based; design: dose 0.01 mg/kg
In short: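 Mice were pretreated (reference drug orally after 2 h fast; test compound i.p.) and placed in the arena centre. Ketamine 10 mg/kg s.c. was given 30 min later. A blinded observer counted total square crossings over 20 min in a dimly lit room. n = 7–8. Analysed by one-way ANOVA with Newman-Keuls post hoc test.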

Mus musculus [8] = assay: Antipsychotic activity in CF1 mouse assessed as prevention of apomorphine-induced climbing behaviour at 0.5 mg/kg, po administered 30 mins prior apomorphine challenge measured 5 to 30 mins post challenge; assay type: functional, organism-based; design: dose 0.5 mg/kg
In short: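 Reference drug given orally to mice fasted 2 h. Apomorphine 4 mg/kg s.c. was given 30 min later. Climbing was scored 0–4 at 5-min intervals up to 30 min and summed as the climbing index. n = 8–9. Analysed by one-way ANOVA with Newman-Keuls post hoc test.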

Sequence of 5-hydroxytryptamine receptor 2A (Rattus norvegicus) (P14842 whole entry): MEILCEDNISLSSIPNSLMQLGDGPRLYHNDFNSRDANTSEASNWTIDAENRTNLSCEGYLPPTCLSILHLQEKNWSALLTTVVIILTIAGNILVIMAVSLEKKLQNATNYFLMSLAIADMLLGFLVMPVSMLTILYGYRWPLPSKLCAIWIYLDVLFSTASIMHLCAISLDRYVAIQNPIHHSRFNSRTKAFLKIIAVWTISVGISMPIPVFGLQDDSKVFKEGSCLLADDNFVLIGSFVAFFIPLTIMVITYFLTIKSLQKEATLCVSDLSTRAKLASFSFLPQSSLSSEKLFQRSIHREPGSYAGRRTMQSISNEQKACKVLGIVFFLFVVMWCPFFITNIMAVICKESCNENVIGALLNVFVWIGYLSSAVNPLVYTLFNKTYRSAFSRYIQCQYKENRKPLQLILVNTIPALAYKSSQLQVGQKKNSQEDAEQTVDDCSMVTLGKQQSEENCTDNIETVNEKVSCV

CN1CCN(C2=Nc3cc(Cl)ccc3Nc3ccccc32)CC1
Activity (Mus musculus [1]): Active | Activity (Mus musculus [2]): Active

O=C(c1ccc(F)cc1)C1CCN(CCn2c(=O)[nH]c3ccccc3c2=O)CC1
inhibition [3]: Active | inhibition [4]: Active

COc1ccccc1N1CCN(CCN(C(=O)c2ccc(F)cc2)c2ccccn2)CC1
inhibition [5]: Active | inhibition [6]: Active

O=C(CCCN1CCC(O)(c2ccc(Cl)cc2)CC1)c1ccc(F)cc1
Activity (Mus musculus [7]): inactive | Activity (Mus musculus [8]): Active
